Converted amounts (≈) assume the structure as drawn.

Broadly, the MIC is the lowest concentration found to suppress growth. Low values mean a more susceptible organism, high ones a less susceptible organism. The MIC50 is an inhibitory concentration at the 50% level, which refers to growth in some studies and to a panel of isolates in others. Usually MIC90 stands for the lowest concentration that inhibits either 90% of growth or 90% of the strains tested, depending on the study. Read a high MIC90 as weaker potency.

For the first assay, the system named is Staphylococcus aureus. The assay is described as follows: Antibacterial activity against methicillin-susceptible Staphylococcus aureus ATCC 29213 after 50 passages by agar dilution method. The note with it: ATCC29213. The class given is functional. The gist of the method: (§1)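 Daily serial passage for up to 50 days at 35°C for 24 h in 1 ml MHB. […] Each transfer used 10 µl from the tube nearest the MIC (1–2 dilutions below) with the same turbidity as the drug-free control. […] MICs were measured by agar dilution, with changes given as log2 steps.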
The molecule `COc1cc(Cc2cnc(N)nc2N)cc(/C=C/C(=O)N2N=Cc3ccccc3C2c2cnc(N3CCOCC3)nc2)c1OC` (configuration not stated) showed an MIC of 1 mg/L (≈ 1.65 µM).

For the next assay, the system named is Staphylococcus aureus. The assay is described as follows: Antibacterial activity against methicillin-susceptible, vancomycin-intermediate Staphylococcus aureus 505 by broth macrodilution method.
Settings: not given
The class given is functional.
Molecule `COc1cc(Cc2cnc(N)nc2N)cc(/C=C/C(=O)N2N=Cc3ccccc3C2c2cnc(N3CCOCC3)nc2)c1OC` (configuration not stated) returned an MIC of 0.03 mg/L (≈ 0.0494 µM).

The next assay deals with Staphylococcus epidermidis. The assay is described as follows: Antibacterial activity against coagulase-negative Staphylococcus epidermidis 051 after 10 passages in MBH without antibiotic by agar dilution method. It is filed as functional.
Settings: not given
In outline: (§2)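 After drug-selective serial passage, selected clones were passaged 10 times in antibiotic-free MHB. MICs were then redetermined, and the change is expressed as log2 dilution steps.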
On the technique in general: Agar dilution tests growth on a series of plates holding different concentrations.
In the case of `COc1cc(Cc2cnc(N)nc2N)cc(/C=C/C(=O)N2N=Cc3ccccc3C2c2cnc(N3CCOCC3)nc2)c1OC` (configuration not stated), the minimum inhibitory concentration (MIC) came to 1 mg/L (≈ 1.65 µM).

In a further assay the test system is Staphylococcus aureus. The assay is described as follows: Antibacterial activity against methicillin-resistant Staphylococcus aureus by agar dilution method. The class given is functional.
Settings: not given
In outline: (§3)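 Agar dilution on Mueller-Hinton agar per CLSI guidelines. S. aureus ATCC 29213 and E. faecalis ATCC 29212 were run with each set, and test MICs were accepted only when the control strains fell within acceptable ranges.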
Molecule `COc1cc(Cc2cnc(N)nc2N)cc(/C=C/C(=O)N2N=Cc3ccccc3C2c2cnc(N3CCOCC3)nc2)c1OC` (configuration not stated) yielded an MIC50 of 0.03 mg/L (≈ 0.0494 µM) and an MIC90 of 0.25 mg/L (≈ 0.411 µM).

The test system of the next assay is Staphylococcus epidermidis. The assay is described as follows: Antibacterial activity against methicillin-susceptible coagulase-negative Staphylococcus epidermidis 057 by broth macrodilution method. It is filed as functional.
Settings: not given
Regarding `COc1cc(Cc2cnc(N)nc2N)cc(/C=C/C(=O)N2N=Cc3ccccc3C2c2cnc(N3CCOCC3)nc2)c1OC` (configuration not stated), the MIC is 4 mg/L (≈ 6.58 µM).

In another assay the test system is Staphylococcus aureus. The assay is described as follows: Antibacterial activity against methicillin-susceptible, vancomycin-intermediate Staphylococcus aureus 505 after 50 passages by agar dilution method. The class given is functional.
Settings: not given
The gist of the method: as §1
`COc1cc(Cc2cnc(N)nc2N)cc(/C=C/C(=O)N2N=Cc3ccccc3C2c2cnc(N3CCOCC3)nc2)c1OC` (configuration not stated) displayed an MIC of 2 mg/L (≈ 3.29 µM).

For the next assay, the system named is Staphylococcus epidermidis. Kind of assay: Antibacterial activity against coagulase-negative Staphylococcus epidermidis 057 by agar dilution method. It is filed as functional.
Settings: not given
The gist of the method: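 Agar dilution MIC determined on Mueller-Hinton agar following CLSI guidelines. S. aureus ATCC 29213 and Enterococcus faecalis ATCC 29212 were run as quality controls with each set, and test MICs were accepted only when the control MICs fell within acceptable ranges. Test organism was a coagulase-negative S. epidermidis strain.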
The molecule `COc1cc(Cc2cnc(N)nc2N)cc(/C=C/C(=O)N2N=Cc3ccccc3C2c2cnc(N3CCOCC3)nc2)c1OC` (configuration not stated) yielded a minimum inhibitory concentration (MIC) of 8 mg/L (≈ 13.2 µM).

The subject of a further assay is Staphylococcus epidermidis. Kind of assay: Antibacterial activity against coagulase-negative Staphylococcus epidermidis 057 after 10 passages in MBH without antibiotic by agar dilution method. The class given is functional.
Settings: not given
In outline:
as §2
The molecule `COc1cc(Cc2cnc(N)nc2N)cc(/C=C/C(=O)N2N=Cc3ccccc3C2c2cnc(N3CCOCC3)nc2)c1OC` (configuration not stated) came in with an MIC of 128 mg/L (≈ 211 µM).

A further assay concerns Staphylococcus aureus. The assay is described as follows: Antibacterial activity against methicillin-resistant Staphylococcus aureus 145 by broth macrodilution method. The class given is functional.
Settings: not given
As for `COc1cc(Cc2cnc(N)nc2N)cc(/C=C/C(=O)N2N=Cc3ccccc3C2c2cnc(N3CCOCC3)nc2)c1OC` (configuration not stated), 0.25 mg/L (≈ 0.411 µM) was the least that counted as inhibitory (MIC).

Another assay deals with Staphylococcus epidermidis. The assay is described as follows: Antibacterial activity against coagulase-negative Staphylococcus epidermidis 057 assessed as change in MIC by agar dilution method after serial passages in the absence of antibiotic relative to control.
Settings: not given
The class given is functional. The gist of the method: as §2
As for `COc1cc(Cc2cnc(N)nc2N)cc(/C=C/C(=O)N2N=Cc3ccccc3C2c2cnc(N3CCOCC3)nc2)c1OC` (configuration not stated), the “fold change (FC)” value is given as -1.

A further assay deals with Staphylococcus aureus. Kind of assay: Antibacterial activity against methicillin-resistant Staphylococcus aureus ATCC 43300 by broth macrodilution method. To be noted: ATCC43300. It is filed as functional.
Molecule `COc1cc(Cc2cnc(N)nc2N)cc(/C=C/C(=O)N2N=Cc3ccccc3C2c2cnc(N3CCOCC3)nc2)c1OC` (configuration not stated) gave a minimal inhibitory concentration (MIC) of 0.03 mg/L (≈ 0.0494 µM).

For a further assay, the system named is Staphylococcus aureus. The assay is described as follows: Antibacterial activity against Tmp-susceptible coagulase-negative Staphylococcus aureus by agar dilution method. The class given is functional.
Settings: not given
The gist of the method:
(§4)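 MICs by agar dilution on Mueller-Hinton agar following CLSI guidelines. S. aureus ATCC 29213 and E. faecalis ATCC 29212 were run as quality controls with each set, and test-strain MICs were kept only if control MICs fell within acceptable ranges.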
Turning to `COc1cc(Cc2cnc(N)nc2N)cc(/C=C/C(=O)N2N=Cc3ccccc3C2c2cnc(N3CCOCC3)nc2)c1OC` (configuration not stated), the minimum inhibitory concentration (MIC) is at most 0.008 mg/L.

Another assay deals with Staphylococcus epidermidis. The assay is described as follows: Antibacterial activity against coagulase-negative Staphylococcus epidermidis 051 by agar dilution method. It is filed as functional.
Settings: not given
In outline: as §4
Consider `COc1cc(Cc2cnc(N)nc2N)cc(/C=C/C(=O)N2N=Cc3ccccc3C2c2cnc(N3CCOCC3)nc2)c1OC` (configuration not stated), for which the minimal inhibitory concentration (MIC) was 0.5 mg/L (≈ 0.823 µM).

The subject of the next assay is Staphylococcus aureus. The assay is described as follows: Antibacterial activity against methicillin-resistant Staphylococcus aureus ATCC 43300 after 50 passages by agar dilution method. It is filed as functional. The note with it: ATCC43300. The gist of the method: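 Serial passage under drug. Inoculum was ~1 × 10^6 CFU/ml from overnight MHA growth, in 1 ml MHB at 35°C for 24 h. Drug ranged from 4 log2 steps above to 3 log2 steps below the MIC. […] MIC change is given as log2 steps.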
For `COc1cc(Cc2cnc(N)nc2N)cc(/C=C/C(=O)N2N=Cc3ccccc3C2c2cnc(N3CCOCC3)nc2)c1OC` (configuration not stated), the MIC was 2 mg/L (≈ 3.29 µM).

A further assay deals with Staphylococcus aureus. The assay is described as follows: Antibacterial activity against methicillin-resistant and vancomycin-resistant Staphylococcus aureus VRS1 by agar dilution method. The class given is functional.
Settings: not given
The gist of the method: as §3
The molecule `COc1cc(Cc2cnc(N)nc2N)cc(/C=C/C(=O)N2N=Cc3ccccc3C2c2cnc(N3CCOCC3)nc2)c1OC` (configuration not stated) registered an MIC of 1 mg/L (≈ 1.65 µM).

The subject of the next assay is Staphylococcus epidermidis. Kind of assay: Antibacterial activity against methicillin-resistant, Linezolid non-susceptible coagulase-negative Staphylococcus epidermidis 345 by agar dilution method. It is filed as functional.
Settings: not given
As to `COc1cc(Cc2cnc(N)nc2N)cc(/C=C/C(=O)N2N=Cc3ccccc3C2c2cnc(N3CCOCC3)nc2)c1OC` (configuration not stated), inhibition of growth (MIC) required 0.06 mg/L (≈ 0.0987 µM).

The subject of a further assay is coagulase-negative staphylococci. Kind of assay: Antibacterial activity against methicillin-resistant coagulase-negative staphylococci by agar dilution method.
Settings: not given
Molecule `COc1cc(Cc2cnc(N)nc2N)cc(/C=C/C(=O)N2N=Cc3ccccc3C2c2cnc(N3CCOCC3)nc2)c1OC` (configuration not stated) yielded an MIC50 of 0.06 mg/L (≈ 0.0987 µM) and an MIC90 of 0.5 mg/L (≈ 0.823 µM).

The test system of another assay is Staphylococcus epidermidis. The assay is described as follows: Antibacterial activity against coagulase-negative Staphylococcus epidermidis 225 after 10 passages in MBH without antibiotic by agar dilution method. It is filed as functional.
Settings: not given
The gist of the method:
as §2
Take `COc1cc(Cc2cnc(N)nc2N)cc(/C=C/C(=O)N2N=Cc3ccccc3C2c2cnc(N3CCOCC3)nc2)c1OC` (configuration not stated): the minimal inhibitory concentration (MIC) was found to be 2 mg/L (≈ 3.29 µM).

A further assay has as its system Staphylococcus aureus. The assay is described as follows: Antibacterial activity against Tmp-susceptible Staphylococcus aureus by agar dilution method. The class given is functional.
Settings: not given
In outline:
as §4
For `COc1cc(Cc2cnc(N)nc2N)cc(/C=C/C(=O)N2N=Cc3ccccc3C2c2cnc(N3CCOCC3)nc2)c1OC` (configuration not stated), the MIC50 came out at 0.03 mg/L (≈ 0.0494 µM) and the MIC90 is 0.06 mg/L (≈ 0.0987 µM).

The record behind these values is ChEMBL document CHEMBL1649147, “Antistaphylococcal activity of dihydrophthalazine antifolates, a family of novel antibacterial drugs” (2009).
